Data taken from ChEMBL document CHEMBL1134229 (Bioorg Med Chem Lett, 2001).

Assays:
[1] = target: T1, Somatostatin receptor type 5 (Homo sapiens, UniProt P35346); experiment: Inhibitory constant on human somatostatin receptor 5
How it was run: (§1)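 Competition binding against [¹²⁵I-Tyr¹¹]SRIF-14 on membranes from CHO-K1 cells stably expressing each human SRIF receptor subtype. Method adapted from Shimon et al. Ki is reported.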

[2] = target: T2, Somatostatin receptor type 4 (Homo sapiens, UniProt P31391); experiment: Inhibitory constant on human somatostatin receptor 4; how it was run: as §1
T2 sequence (P31391 whole entry): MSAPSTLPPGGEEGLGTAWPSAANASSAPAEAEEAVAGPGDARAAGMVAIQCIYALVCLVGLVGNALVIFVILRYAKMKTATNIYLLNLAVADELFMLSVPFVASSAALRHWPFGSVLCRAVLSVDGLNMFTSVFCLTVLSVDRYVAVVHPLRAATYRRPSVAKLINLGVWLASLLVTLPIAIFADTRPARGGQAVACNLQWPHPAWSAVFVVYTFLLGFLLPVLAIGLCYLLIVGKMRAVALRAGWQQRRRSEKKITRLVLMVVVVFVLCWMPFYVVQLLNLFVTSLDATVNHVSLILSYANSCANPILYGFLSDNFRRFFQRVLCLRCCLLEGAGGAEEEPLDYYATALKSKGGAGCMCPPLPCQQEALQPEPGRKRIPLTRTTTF

[3] = target: Somatostatin receptor type 1 (Homo sapiens, UniProt P30872); experiment: Inhibitory constant on human Somatostatin receptor type 1; how it was run: as §1
Somatostatin receptor type 1, sequence (P30872 whole entry): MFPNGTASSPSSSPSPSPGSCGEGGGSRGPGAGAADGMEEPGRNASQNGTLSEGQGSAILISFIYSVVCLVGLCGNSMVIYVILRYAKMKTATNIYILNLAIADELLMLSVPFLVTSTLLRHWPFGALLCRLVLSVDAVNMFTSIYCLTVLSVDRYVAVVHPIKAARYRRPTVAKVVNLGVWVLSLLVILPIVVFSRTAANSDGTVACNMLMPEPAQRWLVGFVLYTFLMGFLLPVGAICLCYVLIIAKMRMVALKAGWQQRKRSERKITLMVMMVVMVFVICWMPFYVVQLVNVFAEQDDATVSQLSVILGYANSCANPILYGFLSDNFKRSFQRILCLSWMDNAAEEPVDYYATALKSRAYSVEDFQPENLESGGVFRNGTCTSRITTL

[4] = target: T3, Somatostatin receptor type 3 (Homo sapiens, UniProt P32745); experiment: Inhibitory constant on human somatostatin receptor type 3; how it was run: as §1
T3 sequence (P32745 whole entry): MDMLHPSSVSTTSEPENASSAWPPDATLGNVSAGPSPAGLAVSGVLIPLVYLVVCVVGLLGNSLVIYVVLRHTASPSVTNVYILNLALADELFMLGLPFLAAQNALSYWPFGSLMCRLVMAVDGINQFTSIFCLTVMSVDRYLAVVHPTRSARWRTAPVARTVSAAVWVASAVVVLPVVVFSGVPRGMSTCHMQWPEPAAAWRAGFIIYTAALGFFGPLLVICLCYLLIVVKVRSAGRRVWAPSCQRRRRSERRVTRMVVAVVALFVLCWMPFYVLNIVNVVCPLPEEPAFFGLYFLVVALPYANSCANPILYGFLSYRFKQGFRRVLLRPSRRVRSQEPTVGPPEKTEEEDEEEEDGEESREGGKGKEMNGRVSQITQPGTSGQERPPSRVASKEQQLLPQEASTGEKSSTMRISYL

[5] = target: T4, Somatostatin receptor type 2 (Homo sapiens, UniProt P30874); experiment: (§2) Inhibitory constant on human Somatostatin receptor type 2; type: single protein; how it was run: as §1
T4 sequence (P30874 whole entry): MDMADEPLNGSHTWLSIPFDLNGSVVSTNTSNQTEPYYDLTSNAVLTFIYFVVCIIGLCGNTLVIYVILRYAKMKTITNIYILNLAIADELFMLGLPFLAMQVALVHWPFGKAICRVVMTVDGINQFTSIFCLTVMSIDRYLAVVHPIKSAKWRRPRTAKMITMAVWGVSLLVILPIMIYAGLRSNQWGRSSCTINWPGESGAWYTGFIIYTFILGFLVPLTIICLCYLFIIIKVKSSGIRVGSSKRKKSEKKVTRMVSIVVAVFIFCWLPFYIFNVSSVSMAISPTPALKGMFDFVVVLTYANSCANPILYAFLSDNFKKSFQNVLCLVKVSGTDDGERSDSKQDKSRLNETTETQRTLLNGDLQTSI

[6] = target: T3, Somatostatin receptor type 3; experiment: Inhibitory constant on human Somatostatin receptor type 3; how it was run: as §1
[7] = target: T1, Somatostatin receptor type 5; experiment: Inhibitory constant on human Somatostatin receptor type 5; how it was run: as §1
[8] = target: T2, Somatostatin receptor type 4; experiment: Inhibitory constant on human Somatostatin receptor type 4; how it was run: as §1
[9] = target: T4, Somatostatin receptor type 2; experiment: as §2; how it was run: as §1
[10] = target: T1, Somatostatin receptor type 5; experiment: Agonist activity on human somatostatin receptor 5; type: functional
How it was run: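 Confluent CHO-K1 cells expressing human sst₅ were washed in RPMI 1640 with 0.2% BSA at 37 °C, then preincubated 5 min with isobutylmethylxanthine. Cells were then incubated 20 min at 37 °C with forskolin plus increasing agonist concentrations.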

T1 sequence (P35346 whole entry): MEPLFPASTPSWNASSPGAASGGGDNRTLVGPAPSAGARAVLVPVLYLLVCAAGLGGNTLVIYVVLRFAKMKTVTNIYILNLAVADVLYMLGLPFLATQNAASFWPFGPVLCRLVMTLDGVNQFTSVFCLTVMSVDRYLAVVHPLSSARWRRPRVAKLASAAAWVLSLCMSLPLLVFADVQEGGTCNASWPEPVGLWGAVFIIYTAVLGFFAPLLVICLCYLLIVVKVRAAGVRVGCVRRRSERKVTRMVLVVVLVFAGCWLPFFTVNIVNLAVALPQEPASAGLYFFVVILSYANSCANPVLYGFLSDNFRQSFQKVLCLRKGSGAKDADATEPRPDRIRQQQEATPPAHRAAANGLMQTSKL

Row | Structure (SMILES) | Ki [1] | Ki [2] | Ki [3] | Ki [4] | Ki [5] | Ki [6] | Ki [7] | Ki [8] | Ki [9] | EC50 [10]
1 | CCCCNC(=O)C(C)(C)c1cn2cc(-c3csc4ccccc34)nc(CCCN)c2n1 | 0.54 µM | > 10 µM | > 10 µM | 8.9 µM | > 10 µM | – | – | – | – | –
2 | NCCCc1nc(-c2ccccc2)cn2cc(-c3ccccc3)nc12 | > 5 µM | > 5 µM | > 5 µM | > 5 µM | > 5 µM | – | – | – | – | –
3 | c1ccc(Cc2nc(-c3ccccc3)cn3cc(-c4ccccc4)nc23)cc1 | – | – | > 5 µM | – | – | > 5 µM | > 5 µM | > 5 µM | > 5 µM | –
4 | NCCCc1nc(-c2cccc([N+](=O)[O-])c2)cn2cc(-c3ccccc3)nc12 | 0.43 µM | > 10 µM | 3.4 µM | 2.5 µM | 7.9 µM | – | – | – | – | –
5 | NCCCc1nc(-c2csc3ccccc23)cn2cc(-c3ccccc3)nc12 | 0.6 µM | 7.2 µM | 2.9 µM | 1.7 µM | 2.1 µM | – | – | – | – | –

Further lines, results first:

Row | Ki [1] | Ki [2] | Ki [3] | Ki [4] | Ki [5] | Ki [6] | Ki [7] | Ki [8] | Ki [9] | EC50 [10] | Structure (SMILES)
6 | 0.79 µM | > 10 µM | 3.3 µM | 3.1 µM | 6 µM | – | – | – | – | – | NCCCc1nc(-c2c[nH]c3ccccc23)cn2cc(-c3ccccc3)nc12
7 | 1.2 µM | 7.2 µM | 4.6 µM | 1.2 µM | 8.6 µM | – | – | – | – | – | CC(C)(C(=O)NCCc1c[nH]c2ccccc12)c1cn2cc(Cc3ccccc3)nc(CCCN)c2n1
8 | – | – | > 10 µM | – | – | > 10 µM | > 1 µM | > 10 µM | > 10 µM | – | CC(C)(C(=O)NCCN)c1cn2c(n1)C(Cc1c[nH]c3ccccc13)N=C(Cc1ccccc1)C2 (stereo unspecified)
9 | 0.36 µM | > 10 µM | 9.7 µM | 3.7 µM | 9.5 µM | – | – | – | – | 1.6 µM | CC(C)(C(=O)NC1CCCCC1)c1cn2cc(-c3csc4ccccc34)nc(CCCN)c2n1
10 | 2.3 µM | > 10 µM | 4 µM | 10 µM | 3.2 µM | – | – | – | – | – | CC(C)(C(=O)NCCc1c[nH]c2ccccc12)c1cn2cc(-c3csc4ccccc34)nc(CCCN)c2n1
